Data as given in ChEMBL document CHEMBL3098014 (Bioorg Med Chem, 2014).

Columns and labels:
[1] = target: Transporter (Rattus norvegicus, UniProt Q63380); assay: Displacement of [3H]-dopamine from rat cerebral cortex NET after 7 mins; type: tissue-based
[2] = target: Sodium-dependent serotonin transporter (Rattus norvegicus, UniProt P31652); assay: Displacement of [3H]5-HT from rat cerebral cortex SERT after 10 mins; type: tissue-based
In short: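 Rat cerebral cortex tissue. Inhibition of [3H]5-HT (27.9 Ci/mmol) uptake, accumulation measured over 10 min. Drug stocks included an added 0.01% (w/v) BSA. Five or more triplicate concentrations bracketing the IC50, converted to Ki by Cheng-Prusoff. Mean ± SEM from three to eight independent experiments.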

[3] = target: Sodium-dependent dopamine transporter (Rattus norvegicus, UniProt P23977); assay: Displacement of [3H]-dopamine from rat striatum DAT after 5 mins
In short: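 Uptake inhibition in rat striatal tissue: [3H]dopamine (45.0 Ci/mmol) accumulation measured over 5 min. Drug stocks contained an extra 0.01% (w/v) BSA. At least five concentrations, each in triplicate, spaced evenly around the IC50. IC50 converted to Ki via Cheng-Prusoff. Average ± SEM of three to eight independent experiments.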

Chain of Transporter (Q63380 whole entry): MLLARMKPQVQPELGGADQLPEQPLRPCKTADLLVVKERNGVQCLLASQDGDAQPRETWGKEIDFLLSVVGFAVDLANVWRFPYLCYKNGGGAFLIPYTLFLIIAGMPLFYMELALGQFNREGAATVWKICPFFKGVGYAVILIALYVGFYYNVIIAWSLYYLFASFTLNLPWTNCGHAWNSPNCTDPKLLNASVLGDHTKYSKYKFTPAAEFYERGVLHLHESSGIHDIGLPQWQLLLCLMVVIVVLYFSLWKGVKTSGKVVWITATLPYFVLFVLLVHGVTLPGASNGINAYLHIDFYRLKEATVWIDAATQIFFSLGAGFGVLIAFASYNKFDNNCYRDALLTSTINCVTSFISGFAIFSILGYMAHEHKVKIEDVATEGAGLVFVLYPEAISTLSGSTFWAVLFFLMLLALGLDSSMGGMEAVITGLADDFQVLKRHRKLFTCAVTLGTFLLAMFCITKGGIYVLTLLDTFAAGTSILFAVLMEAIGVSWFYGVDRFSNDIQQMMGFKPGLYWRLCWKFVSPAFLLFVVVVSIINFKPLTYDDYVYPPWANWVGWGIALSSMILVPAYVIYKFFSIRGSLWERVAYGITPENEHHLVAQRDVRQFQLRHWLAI
Chain of Sodium-dependent dopamine transporter (P23977 whole entry): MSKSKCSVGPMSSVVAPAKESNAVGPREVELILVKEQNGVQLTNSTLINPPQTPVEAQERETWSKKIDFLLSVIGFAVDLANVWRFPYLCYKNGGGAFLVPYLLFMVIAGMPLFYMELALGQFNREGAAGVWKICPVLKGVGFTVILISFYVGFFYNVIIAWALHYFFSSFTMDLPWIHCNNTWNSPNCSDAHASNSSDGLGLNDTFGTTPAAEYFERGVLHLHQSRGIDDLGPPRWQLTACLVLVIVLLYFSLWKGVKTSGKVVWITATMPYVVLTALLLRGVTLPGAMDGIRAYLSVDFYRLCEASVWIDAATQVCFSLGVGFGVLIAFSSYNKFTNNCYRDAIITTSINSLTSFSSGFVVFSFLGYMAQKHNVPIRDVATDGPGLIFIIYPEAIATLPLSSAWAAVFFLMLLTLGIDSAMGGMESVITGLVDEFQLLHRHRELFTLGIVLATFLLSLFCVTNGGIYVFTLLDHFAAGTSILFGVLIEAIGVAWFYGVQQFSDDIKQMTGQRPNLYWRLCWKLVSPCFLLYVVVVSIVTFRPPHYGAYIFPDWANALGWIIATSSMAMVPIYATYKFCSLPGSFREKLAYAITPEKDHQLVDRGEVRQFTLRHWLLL
Chain of Sodium-dependent serotonin transporter (P31652 whole entry): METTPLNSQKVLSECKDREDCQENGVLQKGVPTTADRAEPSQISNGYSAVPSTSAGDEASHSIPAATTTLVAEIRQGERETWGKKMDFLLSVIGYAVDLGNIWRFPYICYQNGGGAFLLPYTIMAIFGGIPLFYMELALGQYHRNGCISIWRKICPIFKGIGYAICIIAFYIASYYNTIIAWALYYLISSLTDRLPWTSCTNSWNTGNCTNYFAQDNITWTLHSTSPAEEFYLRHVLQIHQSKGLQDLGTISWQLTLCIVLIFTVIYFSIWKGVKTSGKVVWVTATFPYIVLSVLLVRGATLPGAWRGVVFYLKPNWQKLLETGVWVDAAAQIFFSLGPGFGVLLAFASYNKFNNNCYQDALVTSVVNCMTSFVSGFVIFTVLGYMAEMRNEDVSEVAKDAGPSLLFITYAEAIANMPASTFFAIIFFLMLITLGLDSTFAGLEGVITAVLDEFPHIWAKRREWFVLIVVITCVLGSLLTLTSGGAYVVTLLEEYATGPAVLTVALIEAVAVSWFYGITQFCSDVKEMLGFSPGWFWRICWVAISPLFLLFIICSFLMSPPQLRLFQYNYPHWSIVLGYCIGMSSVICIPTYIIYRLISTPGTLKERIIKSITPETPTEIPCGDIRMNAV

Structure (SMILES) | Ki [1] | Ki [2] | Ki [3]
Nc1ccc(CN[C@H]2CC[C@@H](C(c3ccccc3)c3ccccc3)OC2)cc1 | 12.6 nM |  | 
Oc1ccc(CN[C@H]2CC[C@@H](Cc3ccccc3)OC2)cc1 | 240 nM | 2500 nM | 
Oc1ccc(CN[C@@H]2CO[C@H](C(c3ccccc3)c3ccccc3)C2)cc1 | 1510 nM | 1150 nM | 943 nM
Oc1ccc(CCN[C@@H]2CO[C@H](C(c3ccccc3)c3ccccc3)C2)cc1 | 165 nM | 150 nM | 260 nM
COc1ccc(CCN[C@@H]2CO[C@H](C(c3ccccc3)c3ccccc3)C2)cc1 | 198 nM | 358 nM | 266 nM
Fc1ccc(CCN[C@@H]2CO[C@H](C(c3ccccc3)c3ccccc3)C2)cc1 | 196 nM | 1350 nM | 586 nM
c1ccc(CCN[C@@H]2CO[C@H](C(c3ccccc3)c3ccccc3)C2)cc1 | 427 nM | 2050 nM | 642 nM
Oc1ccc(CN[C@H]2CO[C@H](C(c3ccccc3)c3ccccc3)C2)cc1 | 975 nM | 408 nM | 3690 nM
c1ccc(CCN[C@H]2CO[C@H](C(c3ccccc3)c3ccccc3)C2)cc1 | 739 nM | 844 nM | 454 nM
Oc1ccc(CN[C@@H]2CO[C@H](C(c3ccc(F)cc3)c3ccc(F)cc3)C[C@H]2O)cc1 | 4.2 nM | 58.4 nM | 38.4 nM
Fc1ccc(C(c2ccc(F)cc2)[C@@H]2CC[C@H](NCc3ccc4c(c3)CCO4)CO2)cc1 | 6.1 nM | 3 nM | 11.2 nM
Nc1ccc(CN[C@H]2CC[C@@H](C(c3ccc(F)cc3)c3ccc(F)cc3)OC2)cc1 | 8.4 nM | 69.1 nM | 32.5 nM
Oc1ccc(CN[C@H]2CC[C@@H](CC(c3ccccc3)c3ccccc3)OC2)cc1 | 181 nM | 346 nM | 245 nM
Oc1ccc(CN[C@H]2CC[C@@H](CCC(c3ccccc3)c3ccccc3)OC2)cc1 | 37.7 nM | 473 nM | 45.7 nM
